ChEMBL document CHEMBL2177015, “Bicyclization and tethering to albumin yields long-acting peptide antagonists” (J Med Chem, 2012)
Starred links: 1 amine or outer side, 2 acyl side, 3 side chain; linkers in the order of their positions; H or OH if unused. Positions of bridges follow the written chain, without caps; N, C: chain ends. Residues, ends and D or L forms follow the SMILES beside them. TBMB = c1c(C[*:1])cc(C[*:3])cc1C[*:2]; mXylylene = c1cc(C[*:1])cc(C[*:2])c1; pXylylene = c1cc(C[*:2])ccc1C[*:1]

What was measured:
Albumin [1] = target: Albumin (Mus musculus, UniProt P07724); assay: Binding affinity to mouse serum albumin by fluorescence polarization assay; type: ADME
In short: (§1)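 Proteins serially diluted 3/2-fold in phosphate buffer (10 mM Na2HPO4, pH 7.4, 150 mM NaCl) and mixed 1:1 with fluorescein-labelled peptide. Incubated 30 min at room temperature, then fluorescence polarization read (excitation 480 nm, emission 535 nm). KD from nonlinear regression of anisotropy against total protein concentration using a quadratic binding equation. Done at 25 °C.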

Albumin [2] = target: Albumin (Homo sapiens, UniProt P02768); assay: Binding affinity to human serum albumin by fluorescence polarization assay; type: ADME; in short: as §1
[3] = Terminal half life in mouse; type: ADME, organism-based; conditions: in vivo
In short: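 Female BALB/c mice aged 7–9 weeks, given 200 μL of 50 μM in PBS intravenously; 2–3 mice per time point. EDTA plasma sampled up to 320 min or up to 48 h. Conjugate measured by reversed-phase UFLC with fluorescence detection (ex 490, em 525 nm) and by uPA-capture ELISA with antifluorescein detection. Data fitted to a two-compartment model; t1/2 β taken.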

[4] = Terminal half life in rabbit; type: ADME, organism-based, Oryctolagus cuniculus; conditions: in vivo
Plasma [5] = assay: Drug degradation in mouse plasma at 50 uM after 24 hrs by RP-HPLC analysis; type: ADME, cell-free
In short: (§2)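 Peptide spiked from 1 mM water stock into mouse plasma (final 50 μM) and incubated at 37 °C. Samples taken at 0, 24 and 48 h, mixed 1:1 with water containing 0.1% TFA and stored at −20 °C. Analysed by RP-HPLC on a C8 column with 220 nm absorbance; peaks identified by ESI-MS.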

[6] = target: T1, Urokinase-type plasminogen activator (Homo sapiens, UniProt P00749); assay: Inhibition of human uPA
In short: (§3)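 Human urinary low-molecular-weight uPA (1.5 nM) with 2-fold inhibitor dilutions (8 μM to 1.95 nM) at 25 °C. Additive: 0.1% casein (±1.5 μM hSA or mSA), 0.1% ovA or 0.1% bSA. Substrate 50 μM H-Glu-Gly-Arg-pNA; A405 initial rates over 1 h. Ki from Kiapp corrected for substrate; means of ≥3.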

[7] = target: T1, Urokinase-type plasminogen activator; assay: Inhibition of human uPA using H-Glu-Gly-Arg-pNA as substrate after 1 hr in presence of ovalbumin; in short: as §3
[8] = target: T1, Urokinase-type plasminogen activator; assay: Inhibition of human uPA using H-Glu-Gly-Arg-pNA as substrate after 1 hr in presence of casein; in short: as §3
[9] = target: T1, Urokinase-type plasminogen activator; assay: Inhibition of human uPA using H-Glu-Gly-Arg-pNA as substrate after 1 hr in presence of casein and human serum albumin; in short: as §3
Plasma [10] = assay: (§4) Drug degradation in mouse plasma at 50 uM after 24 to 48 hrs by RP-HPLC analysis; type: ADME, cell-free; conditions: 50 µM; in short: as §2
[11] = target: T1, Urokinase-type plasminogen activator; assay: Inhibition of human uPA using H-Glu-Gly-Arg-pNA as substrate after 1 hr in presence of casein and mouse serum albumin; in short: as §3
[12] = target: T1, Urokinase-type plasminogen activator; assay: Inhibition of human uPA using H-Glu-Gly-Arg-pNA as substrate after 1 hr in presence of bovine serum albumin; in short: as §3
[13] = as §4; type: ADME, cell-free; conditions: read-out: Drug degradation; in short: as §2

Chain of Albumin (Mus musculus, UniProt P07724) (P07724 whole entry): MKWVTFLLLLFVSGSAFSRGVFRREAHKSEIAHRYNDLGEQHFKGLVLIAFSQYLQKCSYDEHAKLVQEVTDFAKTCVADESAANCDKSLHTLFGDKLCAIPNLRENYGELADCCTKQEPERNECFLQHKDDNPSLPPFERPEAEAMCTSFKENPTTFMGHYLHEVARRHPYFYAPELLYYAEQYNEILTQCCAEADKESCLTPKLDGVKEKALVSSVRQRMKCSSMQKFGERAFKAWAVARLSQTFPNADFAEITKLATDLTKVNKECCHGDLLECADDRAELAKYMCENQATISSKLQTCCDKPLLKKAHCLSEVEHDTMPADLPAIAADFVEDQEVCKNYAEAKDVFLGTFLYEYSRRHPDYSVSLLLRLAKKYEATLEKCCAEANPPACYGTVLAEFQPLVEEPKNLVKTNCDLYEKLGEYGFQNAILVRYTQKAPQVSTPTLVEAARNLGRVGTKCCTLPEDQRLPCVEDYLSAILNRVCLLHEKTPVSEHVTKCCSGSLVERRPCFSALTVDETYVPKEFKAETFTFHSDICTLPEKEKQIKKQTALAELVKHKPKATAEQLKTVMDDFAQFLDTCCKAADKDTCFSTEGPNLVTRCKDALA
Chain of Albumin (Homo sapiens, UniProt P02768) (P02768 whole entry): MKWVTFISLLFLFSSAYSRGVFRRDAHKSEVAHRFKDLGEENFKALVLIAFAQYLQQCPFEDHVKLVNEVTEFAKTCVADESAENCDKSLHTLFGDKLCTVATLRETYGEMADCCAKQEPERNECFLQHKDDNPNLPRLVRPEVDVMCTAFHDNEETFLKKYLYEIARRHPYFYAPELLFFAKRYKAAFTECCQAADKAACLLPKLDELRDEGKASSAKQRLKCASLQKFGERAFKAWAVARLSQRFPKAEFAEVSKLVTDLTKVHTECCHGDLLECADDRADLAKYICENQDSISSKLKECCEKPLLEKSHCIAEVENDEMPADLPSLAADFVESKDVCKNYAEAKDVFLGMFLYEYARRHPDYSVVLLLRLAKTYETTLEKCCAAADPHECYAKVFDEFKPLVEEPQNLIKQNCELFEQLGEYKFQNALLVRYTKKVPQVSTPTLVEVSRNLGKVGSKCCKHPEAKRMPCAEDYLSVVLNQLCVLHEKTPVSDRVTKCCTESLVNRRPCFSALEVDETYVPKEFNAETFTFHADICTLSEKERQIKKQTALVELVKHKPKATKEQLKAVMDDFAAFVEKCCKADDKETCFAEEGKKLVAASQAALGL

CC[C@H](C)[C@H](NC(=O)[C@H](CC(C)C)NC(=O)[C@H](CCCNC(=N)N)N[C@@H](CCCCN)C(=O)NCCCCN=[N+]=[N-])C(=O)N[C@@H](CCC(=O)O)C(=O)N[C@@H](CC(=O)O)C(=O)N[C@H](C(=O)N[C@H]1CSSC[C@@H](C(=O)N[C@@H](CC(C)C)C(=O)N[C@@H](Cc2c[nH]c3ccccc23)C(=O)N[C@@H](CCC(=O)O)C(=O)N[C@@H](CC(=O)O)C(=O)N[C@@H](CC(=O)O)C(=O)O)NC(=O)CNC(=O)[C@H](Cc2c[nH]c3ccccc23)NC(=O)[C@H](CCCNC(=N)N)NC(=O)[C@@H]2CCCN2C(=O)[C@H](CC(C)C)NC1=O)[C@@H](C)CC
Kd (Albumin [1]): 24 nM
Kd (Albumin [2]): 321 nM

CC[C@H](C)[C@H](NC(=O)[C@H](CC(=O)O)NC(=O)[C@H](CCC(=O)O)NC(=O)[C@H](CCSC)NC(=O)[C@H](CC(C)C)NC(=O)[C@H](CCCNC(=N)N)NC(=O)[C@@H](N)CCC(N)=O)C(=O)N[C@@H](CS)C(=O)N[C@@H](CC(C)C)C(=O)N1CCC[C@H]1C(=O)N[C@@H](CCCNC(=N)N)C(=O)N[C@@H](Cc1c[nH]c2ccccc12)C(=O)NCC(=O)N[C@@H](CS)C(=O)N[C@@H](CC(C)C)C(=O)N[C@@H](Cc1c[nH]c2ccccc12)C(=O)N[C@@H](CCC(=O)O)C(=O)N[C@@H](CC(=O)O)C(=O)N[C@@H](CC(=O)O)C(=O)N[C@@H](Cc1ccccc1)C(N)=O
half-life [3]: 19.7 h
half-life [4]: 68.5 h

CC(C)[C@@H]1NC(=O)[C@H](CCC(=O)O)NC(=O)[C@H](Cc2ccc(O)cc2)NC(=O)[C@H](CCCNC(=N)N)NC(=O)[C@H](CO)NC(=O)[C@@H](NC(=O)[C@H](C)N)CSCc2cccc(c2)CSC[C@@H](C(N)=O)NC(=O)[C@H](CC(=O)O)NC1=O (H-ACSRYEVDC-NH2; linker 2-9 via mXylylene)
Stability (Plasma [5]): Unstable

CC(C)[C@@H]1NC(=O)[C@H](CCC(=O)O)NC(=O)[C@H](Cc2ccc(O)cc2)NC(=O)[C@H](CCCN=C(N)N)NC(=O)[C@H](CO)NC(=O)[C@@H](NC(=O)[C@H](C)N)CSCc2cc3cc(c2)CSC[C@H](NC(=O)[C@H](CC(=O)O)NC1=O)C(=O)N[C@@H](CCCN=C(N)N)C(=O)NCC(=O)N[C@@H](CCCN=C(N)N)C(=O)NCC(=O)N[C@@H](CO)C(=O)N[C@@H](C)C(=O)N[C@H](C(=O)NCC(N)=O)CSC3 (H-ACSRYEVDCRGRGSACG-NH2; linker 2-9-16 via TBMB)
Ki [6]: 53 nM
Ki [7]: 56 nM
Ki [8]: 52 nM
Ki [9]: 60 nM
Stability (Plasma [10]): Unstable
Ki [11]: 54 nM
Ki [12]: 53 nM

CC(C)[C@@H]1NC(=O)[C@H](CCC(=O)O)NC(=O)[C@H](Cc2ccc(O)cc2)NC(=O)[C@H](CCCNC(=N)N)NC(=O)[C@H](CO)NC(=O)[C@@H](NC(=O)[C@H](C)N)CSCc2ccc(cc2)CSC[C@@H](C(=O)NCC(N)=O)NC(=O)[C@H](C)NC(=O)[C@H](CO)NC(=O)CNC(=O)[C@H](CCCNC(=N)N)NC(=O)CNC(=O)[C@H](CCCNC(=N)N)NC(=O)[C@H](CO)NC(=O)[C@H](CC(=O)O)NC1=O (H-ACSRYEVDSRGRGSACG-NH2; linker 2-16 via pXylylene)
metabolised at 50 µM [13]: 60%

CC(C)[C@H](NC(=O)[C@H](CCC(=O)O)NC(=O)[C@H](Cc1ccc(O)cc1)NC(=O)[C@H](CCCNC(=N)N)NC(=O)[C@H](CO)NC(=O)[C@H](CO)NC(=O)[C@H](C)N)C(=O)N[C@@H](CC(=O)O)C(=O)N[C@@H](CO)C(=O)N[C@@H](CCCNC(=N)N)C(=O)NCC(=O)N[C@@H](CCCNC(=N)N)C(=O)NCC(=O)N[C@@H](CO)C(=O)N[C@@H](C)C(=O)N[C@@H](CO)C(=O)NCC(N)=O (H-ASSRYEVDSRGRGSASG-NH2)
Stability (Plasma [10]): Unstable

C[C@@H]1NC(=O)[C@H](CO)NC(=O)CNC(=O)[C@H](CCCNC(=N)N)NC(=O)CNC(=O)[C@H](CCCNC(=N)N)NC(=O)[C@@H](N)CSCc2cccc(c2)CSC[C@@H](C(=O)NCC(N)=O)NC1=O (H-CRGRGSACG-NH2; linker 1-8 via mXylylene)
Stability (Plasma [5]): Unstable
